Source: PubChem BioAssay
Where “and” joins values, the source holds several entries; their conditions need not be identical. Equal entries are not always repeated. Calls of active or inactive are those of the source. Unless noted, no stated cut-off is given here; in the data, active means inhibition above about 30%; inactive means the rest.

Legend:
[1] = SK-BR-3 cell growth inhibitors, pilot screen, 24 h, human (AID 572;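 active means viability at or below 10% of carrier control in both of two separate runs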;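 further: compound exposure lasted between 18 and 24 h rather than exactly 24 h; 100% = carrier-treated control wells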); conditions: SK-BR-3 viability, CellTiter-Glo luminescence, at 10 µM, stronger effect = lower value
[2] = HUVEC growth inhibition – cell-based, human, primary screen (AID 575;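 active means viability at or below 30% in both replicate assays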;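 further: 100% = median of untreated cell wells with 0.1% DMSO on each plate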); conditions: HUVEC proliferation, CellTiter-Glo luminescence, 72 h; at 10 µM; stronger effect = lower value
Method in brief: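 Timing: 72 h treatment at 37 °C; material: HUVEC primary cells; technique: CellTiter-Glo luminescence measuring cellular ATP; controls: vehicle and MePR control wells; measure: percent of median DMSO-control luminescence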

[3] = growth inhibitors of H69AR lung tumor, primary screen, human, duplicate replicates (AID 580;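 active means viability at or under a set limit in both replicates, limit being median viability minus 3 SD, cut at about 48% in these data, passing the limit was not always enough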;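 further: 100% = mean luminescence of untreated wells and 0% = no signal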); conditions: H69AR lung tumor cells viability, ATP luminescence, 72 h; at 10 µM; stronger effect = lower value
[4] = reversal of MRP1-mediated doxorubicin resistance, pilot screen, H69AR cells, doxorubicin co-treatment (AID 601;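 active means viability loss from added drug above about 55%, and viability with drug at most 40%, in both replicates, limit read from the data, passing the limit was not always enough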); conditions: CellTiter-Glo, 72 h, at 10 µM; for differential viability (reversal): stronger effect = higher value
[5] = 384-well plate pilot, post-Golgi transport modulator project, inhibition of yeast transport mutant growth (AID 636; in the data active means inhibition above about 31%); conditions: absorbance 615 nm, about 18 h, stronger effect = higher value
[6] = growth suppression of yeast trafficking mutant, preliminary HTS, modulators of trafficking downstream of Golgi apparatus project, 1536-format plate, OD 615 nm (AID 637); conditions: yeast transport mutant growth, absorbance 615 nm, 18 h; stronger effect = higher value
[7] = H69AR cells + 2 uM doxorubicin, measured here: viability with 2 uM doxorubicin, stronger effect = lower value
[8] = H69AR cells, compound alone cytotoxicity

SMILES	viability [1]	viability [2]	viability [3]	differential viability (reversal) ([4]; H69AR cells + 2 uM doxorubicin)	viability [4, 7]	viability [4, 8]	inhibition [5]	inhibition [6]
CC1(C)CC(=O)C=C(NC2CCS(=O)(=O)C2)C1 (stereo unspecified)	97% (inactive)	107% (inactive)	91.3% (inactive)	-0.825% (inactive)	92.2%	91.3%	0% (inactive)	6.89% (inactive)
CN(Cc1nc(-c2ccncc2)no1)S(=O)(=O)c1ccc(Cl)cc1	115% (inactive)	87.2% (inactive)	88.9% (inactive)	-9.07% (inactive)	98%	88.9%	1.78% (inactive)	13.6% (inactive)
O=C1c2ccccc2NC(c2cccc(F)c2)N1Cc1ccco1 (stereo unspecified)	53% (inactive)	103% (inactive)	92% (inactive)	4.72% (inactive)	87.3%	92%	-6.85% (inactive)	-1.64% (inactive)
C=CCNC(=O)c1ccc(Cl)cc1Cl	108% (inactive)	92.8% (inactive)	97% (inactive)	4.47% (inactive)	92.6%	97%	-3.9% (inactive)	-1.48% (inactive)
Cc1cc(C)nc(N2CCC(C(=O)Nc3ccc(Oc4ccccc4)cc3)CC2)n1	67% (inactive)	105% (inactive)	88.9% (inactive)	0.65% (inactive)	88.2%	88.9%	-8.36% (inactive)	1.09% (inactive)
CNc1nnc(-c2cccc(N(C)C)c2)s1	111% (inactive)	95.9% (inactive)	92% (inactive)	7.45% (inactive)	84.6%	92%	-4.55% (inactive)	7.38% (inactive)
CCCn1c(=O)c2[nH]c(C3CCCC3)nc2n(CCC)c1=O	100% (inactive)	77.3% (inactive)	70.7% (inactive)	50.8% (inactive)	19.9%	70.7%	-1.3% (inactive)	-1% (inactive)
N#CCC(=O)N1CCn2c1nc1ccccc12	99% (inactive)	95% (inactive)	87.7% (inactive)	-0.78% (inactive)	88.5%	87.7%	0.13% (inactive)	0.33% (inactive)
CC1Oc2ccccc2N(Cc2ccccc2Cl)C1=O (stereo unspecified)	77% (inactive)	110% (inactive)	89.1% (inactive)	11.3% (inactive)	77.8%	89.1%	-5.34% (inactive)	2% (inactive)
CCOC(=O)c1cc(CC)sc1NC(=O)COC	104% (inactive)	89.4% (inactive)	88.8% (inactive)	2.66% (inactive)	86.2%	88.8%	-7.07% (inactive)	0.18% (inactive)
CN(C(=O)Cn1c(=O)n(CCCCC(=O)NC2CCCC2)c(=O)c2ccccc21)C1CCCCC1	106% (inactive)	63.2% (inactive)	93% (inactive)	12.2% (inactive)	80.9%	93%	-2.73% (inactive)	5.08% (inactive)
COC(=O)CC(C(=O)Nc1cc(C(=O)OC)cc(C(=O)OC)c1)N1CCN(C)CC1 (stereo unspecified)	132% (inactive)	99.5% (inactive)	95.6% (inactive)	5.77% (inactive)	89.8%	95.6%	-5.62% (inactive)	-7.9% (inactive)
CCN(CC(=O)Nc1ccc2c(c1)CCC2)Cc1nc2ccccc2c(=O)[nH]1	77% (inactive)	81.8% (inactive)	71.5% (inactive)	-13.7% (inactive)	85.2%	71.5%	-2.6% (inactive)	4.73% (inactive)
Cn1c(=O)[nH]c(=O)c2c1ncn2CCN1CCOCC1	96% (inactive)	102% (inactive)	99.1% (inactive)	5.28% (inactive)	93.8%	99.1%	-2.6% (inactive)	-1.48% (inactive)
CCOC(=O)c1c2n(c3ccc(O)cc13)CCCCC2	111% (inactive)	89.7% (inactive)	82.4% (inactive)	1.8% (inactive)	80.6%	82.4%	-7.47% (inactive)	0% (inactive)
CCOc1ccccc1-n1c(SCC(=O)NC2CCCC2)nnc1-c1ccoc1C	77% (inactive)	97% (inactive)	93% (inactive)	1.66% (inactive)	91.3%	93%	0.91% (inactive)	-4.92% (inactive)
O=C(O)CCc1ccc(-c2ccc(F)cc2)n1CCC(=O)O	71% (inactive)	104% (inactive)	98.5% (inactive)	-9.11% (inactive)	108%	98.5%	-7.53% (inactive)	3.45% (inactive)
Cc1cc(NS(=O)(=O)Cc2ccccc2)cc(C)c1OCC(=O)N1CCOCC1	95% (inactive)	92.1% (inactive)	94.6% (inactive)	20.2% (inactive)	74.4%	94.6%	-0.52% (inactive)	0% (inactive)
Cc1ccc(S(=O)(=O)N2CCN(C(=O)CSC3CCCC3)CC2)c(C)c1	74% (inactive)	87.4% (inactive)	81.6% (inactive)	-7.29% (inactive)	88.8%	81.6%	-9.59% (inactive)	-5.32% (inactive)
[O-][n+]1onc2c1CCc1nnc(-c3ccccc3)cc1-2	93.5% (inactive)	113% (inactive)	76.2% (inactive)	43.7% (inactive)	32.6%	76.2%	-1.18% (inactive)	8.03% (inactive)
O=C(c1ccccc1-c1nc(-c2ccccc2)no1)N1CCCC1	105% (inactive)	120% (inactive)	90.9% (inactive)	9.27% (inactive)	81.6%	90.9%	-5.07% (inactive)	-3.23% (inactive)
O=C(Nc1ccc2oc(=O)ccc2c1)c1cccnc1	111% (inactive)	107% (inactive)	98.9% (inactive)	14.6% (inactive)	84.2%	98.9%	-4.38% (inactive)	-0.18% (inactive)
O=C(CSc1oc(-c2ccco2)nc1S(=O)(=O)c1ccccc1)NCC1CCCO1 (stereo unspecified)	97% (inactive)	99.7% (inactive)	86.5% (inactive)	5.96% (inactive)	80.5%	86.5%	4.66% (inactive)	-0.16% (inactive)
CCN(CC)CCCNC1CCS(=O)(=O)C1 (stereo unspecified)	126% (inactive)	83% (inactive)	87.9% (inactive)	4.3% (inactive)	83.6%	87.9%	-3.42% (inactive)	-4.52% (inactive)

SMILES	viability [1]	viability [2]	viability [3]	differential viability (reversal) ([4]; H69AR cells + 2 uM doxorubicin)	viability [4, 7]	viability [4, 8]	inhibition [5]	inhibition [6]
Cc1ccccc1-n1nnc2c(=O)oc3ccccc3c21	99.5% (inactive)	64.9% (inactive)	85.8% (inactive)	1.29% (inactive)	84.5%	85.8%	-4.47% (inactive)	5.83% (inactive)
CC1=Nn2c(nnc2-c2ccccc2)SC1	96% (inactive)	105% (inactive)	95.2% (inactive)	17.6% (inactive)	77.7%	95.2%	-0.93% (inactive)	0% (inactive)
Cc1cc(=O)n(CCO)c(O)c1C#N	81.5% (inactive)	107% (inactive)	95.1% (inactive)	-5.74% (inactive)	101%	95.1%	-3.95% (inactive)	22.8% (inactive)
COc1ccc(-n2nnnc2SCC(=O)c2ccc(O)c(O)c2)cc1	74% (inactive)	58.6% (inactive)	34.7% (active)	-41.9% (inactive)	76.6%	34.7%	-5.89% (inactive)	-1.45% (inactive)
CCc1nnc(-n2nc(C)cc2-c2ccccc2)n1N	107% (inactive)	118% (inactive)	93.5% (inactive)	2.83% (inactive)	90.7%	93.5%	-2.47% (inactive)	-1.8% (inactive)
CCCCOc1cc(C(=O)NCCN(CC)CC)c2ccccc2n1	99% (inactive) and 112% (inactive)	53.4% (inactive) and 59.6% (inactive)	89.5% (inactive) and 84.4% (inactive)	8.11% (inactive) and 17.8% (inactive)	81.4% and 66.6%	89.5% and 84.4%	-2.86% (inactive) and -0.26% (inactive)	0.33% (inactive) and 6.5% (inactive)
CCN(CC)CCNC(=O)c1cc(Cl)c(N)cc1OC	89% (inactive)	85.9% (inactive)	93.8% (inactive)	-8.38% (inactive)	102%	93.8%	-3.25% (inactive)	-2.5% (inactive)
COc1ccc(OC)c(S(=O)(=O)Nc2ccc(O)c3ccccc23)c1	6% (active)	3.38% (active)	1.73% (active)	-0.325% (inactive)	2.06%	1.73%	-2.5% (inactive)	-5.33% (inactive)
CCOc1nc(-c2ccccc2)ccc1-c1noc(-c2ccc(OC)c(OC)c2)n1	68% (inactive)	85.1% (inactive)	67.1% (inactive)	-4.04% (inactive)	71.2%	67.1%	-1.43% (inactive)	-4.43% (inactive)
Cc1ccc(-c2nnc(-c3cccc(Br)c3)o2)cc1	106% (inactive)	99.7% (inactive)	89.6% (inactive)	-3% (inactive)	92.7%	89.6%	-6.76% (inactive)	4% (inactive)
CCc1cn([C@H]2C[C@H](O)[C@@H](CO)O2)c(=O)[nH]c1=O	120% (inactive)	93.2% (inactive)	85.9% (inactive)	9.33% (inactive)	76.6%	85.9%	-0.26% (inactive)	7.5% (inactive)
O=C(NCCCN1CCN(c2cccc(Cl)c2)CC1)c1ccc(N2CCCC2=O)cc1	69% (inactive)	76.1% (inactive)	89.1% (inactive)	-5.41% (inactive)	94.5%	89.1%	-1.1% (inactive)	4.91% (inactive)
NS(=O)(=O)c1cc2c(cc1C(F)(F)F)NCNS2(=O)=O	100% (inactive)	91% (inactive)	109% (inactive)	8.31% (inactive)	101%	109%	1.17% (inactive)	3.33% (inactive)
O=C(NC(=O)c1ccc(Cl)cc1)Nc1cc(N2CCCCC2)ncn1	85% (inactive)	93.9% (inactive)	91.1% (inactive)	-1.91% (inactive)	93%	91.1%	-7.4% (inactive)	3.87% (inactive)
O=C(Nc1ccc(Cl)c(C(F)(F)F)c1)N1CCCC(O)C1 (stereo unspecified)	98% (inactive)	107% (inactive)	105% (inactive)	20.9% (inactive)	83.6%	105%	-0.78% (inactive)	-6.23% (inactive)
Cc1ccc(-c2nnc(N3CCN(C(=O)CN4C(=O)c5ccccc5C4=O)CC3)c3ccccc23)cc1	84% (inactive)	73% (inactive)	94% (inactive)	-0.335% (inactive)	94.3%	94%	-1.23% (inactive)	-4.03% (inactive)
Nc1nnnn1NCc1cccc(OCc2ccccc2)c1	112% (inactive)	88.8% (inactive)	104% (inactive)	15.4% (inactive)	89%	104%	-7.95% (inactive)	3.71% (inactive)
Cc1ccc2nc(NC(=O)C3CCCN(S(=O)(=O)c4cccc5nonc45)C3)sc2c1 (stereo unspecified)	97.5% (inactive)	71.6% (inactive)	76% (inactive)	-14.8% (inactive)	90.8%	76%	-4.34% (inactive)	1.17% (inactive)
O=C(O)CCC(=O)NC1CCCCC1NC(=O)CCC(=O)O (stereo unspecified)	104% (inactive)	111% (inactive)	99% (inactive)	7.37% (inactive)	91.6%	99%	-5.47% (inactive)	0.73% (inactive)
COc1cc(NC2c3ccccc3C(=O)N2c2ccc(C)cn2)cc(OC)c1OC (stereo unspecified)	90.5% (inactive)	85.5% (inactive)	88.7% (inactive)	3.73% (inactive)	85%	88.7%	-1.41% (inactive)	1.17% (inactive)
COP(C)(=O)c1c(C)nn(-c2ccccc2)c1C (stereo unspecified)	122% (inactive)	104% (inactive)	96.3% (inactive)	1.8% (inactive)	94.5%	96.3%	0.39% (inactive)	1.15% (inactive)
O=S(=O)(c1cccs1)N1CCN(Cc2nc3ccccc3s2)CC1	87% (inactive)	72.1% (inactive)	84.9% (inactive)	-16.2% (inactive)	101%	84.9%	4.79% (inactive)	30.2% (active)
O=C(Cn1c(=O)n(CC2CCCO2)c(=O)c2ccccc21)c1ccccc1 (stereo unspecified)	121% (inactive)	79.1% (inactive)	81.5% (inactive)	-7.53% (inactive)	89%	81.5%	-1.17% (inactive)	6.39% (inactive)
